Our source for the Activity, Ratio and fold change (FC) values is ChEMBL document CHEMBL1154352, “Toll-like receptor 7 selective synthetic oligoribonucleotide agonists: synthesis and structure-activity relationship studies” (J Med Chem, 2009).

Active and inactive are the calls of the source. The calls are words filed in the database; no cut-off is given here.

The species entered for assay [1] is Homo sapiens. Description: Immunostimulatory activity in human mDC assessed as induction of IL12 at 100 ug/ml after 24 hrs. The format is functional. A digest of the protocol:
(§1)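 Human mDCs isolated from PBMCs by CD19+ B-cell depletion then BDCA1 positive selection; plated at 1 × 10^6 cells/mL, compounds in PBS, 37 °C for 24 h; supernatant cytokines by human Luminex multiplex. Representative of four independent experiments.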

The species entered for assay [2] is Homo sapiens. Description: Ratio of human TLR7 activity to human TLR8 activity. In short, it runs like this: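 TLR7/TLR8 ratio computed from fold NF-κB (SEAP reporter) activation in HEK293 cells stably expressing human TLR7 versus TLR8, compounds at 50 μg/mL, 18 h exposure; representative of three independent experiments.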
Assay [3] has as its system PBMC. The assay can be described thus: Immunomodulatory activity in human PBMC assessed as induction of MIP1alpha at 50 ug/ml after 24 hrs. The format is functional, cell-based. In short, it runs like this: (§2)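 Human PBMCs plated at 5 × 10^6 cells/mL; compounds dissolved in PBS added at various concentrations, 37 °C for 24 h. Supernatant cytokines/chemokines quantified with human Luminex multiplex kit.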

For assay [4], the species on record is Homo sapiens. Description: Immunostimulatory activity in human mDC assessed as induction of IP10 at 100 ug/ml after 24 hrs. The format is functional. A digest of the protocol:
as §1

Assay [5] is filed under the species Homo sapiens. Description: Immunostimulatory activity in human mDC assessed as induction of TNFalpha at 100 ug/ml after 24 hrs. The format is functional. A digest of the protocol:
as §1

The subject of assay [6] is PBMC. The assay can be described thus: Immunomodulatory activity in human PBMC assessed as induction of IFNalpha at 50 ug/ml after 24 hrs. The format is functional, cell-based. In short, it runs like this: as §2
Assay [7] concerns PBMC. Description: Immunomodulatory activity in human PBMC assessed as induction of IL12 at 50 ug/ml after 24 hrs. The format is functional, cell-based. A digest of the protocol:
as §2

The test system of assay [8] is PBMC. The assay can be described thus: Immunomodulatory activity in human PBMC assessed as induction of MCP1 at 50 ug/ml after 24 hrs. The format is functional, cell-based. A digest of the protocol: as §2
For assay [9], the species on record is Homo sapiens. The assay can be described thus: Immunostimulatory activity in human pDC assessed as induction of IL6 at 100 ug/ml after 24 hrs. The format is functional. In short, it runs like this: (§3)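 Human pDCs plated at 1 × 10^6 cells/mL; compounds in PBS added, 37 °C for 24 h; supernatant cytokines/chemokines by human Luminex multiplex kit.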
The subject of assay [10] is PBMC. Description: Immunomodulatory activity in human PBMC assessed as induction of TNFalpha at 50 ug/ml after 24 hrs. The format is functional, cell-based. A digest of the protocol:
as §2

Assay [11] is filed under the species Homo sapiens. Description: Immunostimulatory activity in human mDC assessed as induction of IL6 at 100 ug/ml after 24 hrs. The format is functional. A digest of the protocol:
as §1

Assay [12] has as its target T1, Toll-like receptor 7 (Homo sapiens) (UniProt Q9NYK1).
T1 sequence (whole entry): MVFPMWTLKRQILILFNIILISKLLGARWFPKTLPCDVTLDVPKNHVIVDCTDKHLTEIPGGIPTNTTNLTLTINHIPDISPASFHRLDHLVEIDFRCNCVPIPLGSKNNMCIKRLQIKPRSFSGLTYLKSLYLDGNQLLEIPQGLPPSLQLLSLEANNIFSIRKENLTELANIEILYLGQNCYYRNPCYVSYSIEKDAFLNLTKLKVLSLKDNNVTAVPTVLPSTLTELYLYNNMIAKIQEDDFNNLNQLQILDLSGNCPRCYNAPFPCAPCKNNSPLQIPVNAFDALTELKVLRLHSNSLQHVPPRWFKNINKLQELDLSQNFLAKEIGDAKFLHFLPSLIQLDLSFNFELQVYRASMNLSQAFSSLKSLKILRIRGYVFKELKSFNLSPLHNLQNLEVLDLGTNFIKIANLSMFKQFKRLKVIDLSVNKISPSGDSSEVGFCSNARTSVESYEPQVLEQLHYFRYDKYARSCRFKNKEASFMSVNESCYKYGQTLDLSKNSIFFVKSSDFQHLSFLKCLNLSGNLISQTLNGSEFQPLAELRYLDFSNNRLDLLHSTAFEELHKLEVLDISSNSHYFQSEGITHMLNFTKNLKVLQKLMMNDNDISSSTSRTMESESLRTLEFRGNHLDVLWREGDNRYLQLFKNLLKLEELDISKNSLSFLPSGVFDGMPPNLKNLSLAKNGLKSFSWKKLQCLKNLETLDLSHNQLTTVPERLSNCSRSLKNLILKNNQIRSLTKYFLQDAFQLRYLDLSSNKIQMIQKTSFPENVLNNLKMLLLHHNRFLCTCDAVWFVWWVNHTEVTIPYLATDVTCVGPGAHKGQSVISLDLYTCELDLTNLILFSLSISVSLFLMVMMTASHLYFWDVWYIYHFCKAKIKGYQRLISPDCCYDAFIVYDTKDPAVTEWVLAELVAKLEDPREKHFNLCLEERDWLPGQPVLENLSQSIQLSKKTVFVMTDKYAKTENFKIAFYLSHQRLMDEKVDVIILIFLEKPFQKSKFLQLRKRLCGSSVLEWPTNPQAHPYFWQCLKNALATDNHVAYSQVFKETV
Description: Activation of human TLR7 expressed in HEK293XL assessed as fold induction of NF-kappaB activity at 50 ug/ml after 18 hrs by reporter gene assay relative to control. In short, it runs like this:
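HEK293 cells stably expressing human TLR7 or TLR8, transiently transfected with SEAP reporter plasmid; medium replaced, SIMRA compounds added, 18 h incubation. Supernatant SEAP measured by QuantiBlue; expressed as fold increase in NF-κB activity over PBS control. Tabulated data at 50 μg/mL, representative of three independent experiments.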

Assay [13] relates to PBMC. Description: Immunomodulatory activity in human PBMC assessed as induction of IL1-beta at 50 ug/ml after 24 hrs. The format is functional, cell-based. A digest of the protocol:
as §2

Assay [14] has as its system PBMC. Description: Immunomodulatory activity in human PBMC assessed as induction of IL6 at 50 ug/ml after 24 hrs. The format is functional, cell-based. A digest of the protocol: as §2
The species entered for assay [15] is Homo sapiens. The assay can be described thus: Immunostimulatory activity in human mDC assessed as induction of IFNalpha at 100 ug/ml after 24 hrs. The format is functional. In short, it runs like this:
as §1

The test system of assay [16] is PBMC. Description: Immunomodulatory activity in human PBMC assessed as induction of IP10 at 50 ug/ml after 24 hrs. The format is functional, cell-based. In short, it runs like this: as §2
Assay [17] relates to PBMC. Description: Immunomodulatory activity in human PBMC assessed as induction of MIP1beta at 50 ug/ml after 24 hrs. The format is functional, cell-based. A digest of the protocol:
as §2

The species named for assay [18] is Homo sapiens. Description: Immunostimulatory activity in human pDC assessed as induction of IP10 at 100 ug/ml after 24 hrs. The format is functional. In short, it runs like this:
as §3

Assay [19] is filed under the species Homo sapiens. Description: Immunostimulatory activity in human pDC assessed as induction of IFNalpha at 100 ug/ml after 24 hrs. The format is functional. In short, it runs like this: as §3

Turning to `Nc1ccn([C@@H]2O[C@H](COP(=O)(S)O[C@H]3[C@@H](O)[C@H](n4cnc5c(=O)[nH]c(N)nc54)O[C@@H]3COP(=O)(S)O[C@H]3[C@@H](O)[C@H](n4ccc(=O)[nH]c4=O)O[C@@H]3COP(=O)(S)OCCCO)[C@@H](OP(=O)(S)OC[C@H]3O[C@@H](n4ccc(=O)[nH]c4=O)[C@H](O)[C@@H]3OP(=O)(S)OC[C@H]3O[C@@H](n4cnc5c(=O)[nH]c(N)nc54)[C@H](O)[C@@H]3OP(=O)(S)OC[C@H]3O[C@@H](n4ccc(N)nc4=O)[C@H](O)[C@@H]3OP(=O)(S)OC[C@H]3O[C@@H](n4ccc(=O)[nH]c4=O)[C@H](O)[C@@H]3OP(=O)(S)OC[C@H]3O[C@@H](n4ccc(=O)[nH]c4=O)[C@H](O)[C@@H]3OP(=O)(S)OC[C@H]3O[C@@H](n4cnc5c(=O)[nH]c(N)nc54)[C@H](O)[C@@H]3OP(=O)(S)OC[C@H]3O[C@@H](n4ccc(=O)[nH]c4=O)[C@H](O)[C@@H]3OP(=O)(S)OC[C@H]3O[C@@H](n4cnc5c(=O)[nH]c(N)nc54)[C@H](O)[C@@H]3OP(=O)(S)OCC(O)COP(=O)(S)O[C@H]3[C@@H](O)[C@H](n4cnc5c(=O)[nH]c(N)nc54)O[C@@H]3COP(=O)(S)O[C@H]3[C@@H](O)[C@H](n4ccc(=O)[nH]c4=O)O[C@@H]3COP(=O)(S)O[C@H]3[C@@H](O)[C@H](n4cnc5c(=O)[nH]c(N)nc54)O[C@@H]3COP(=O)(S)O[C@H]3[C@@H](O)[C@H](n4ccc(=O)[nH]c4=O)O[C@@H]3COP(=O)(S)O[C@H]3[C@@H](O)[C@H](n4ccc(=O)[nH]c4=O)O[C@@H]3COP(=O)(S)O[C@H]3[C@@H](O)[C@H](n4ccc(N)nc4=O)O[C@@H]3COP(=O)(S)O[C@H]3[C@@H](O)[C@H](n4cnc5c(=O)[nH]c(N)nc54)O[C@@H]3COP(=O)(S)O[C@H]3[C@@H](O)[C@H](n4ccc(=O)[nH]c4=O)O[C@@H]3COP(=O)(S)O[C@H]3[C@@H](O)[C@H](n4ccc(N)nc4=O)O[C@@H]3COP(=O)(S)O[C@H]3[C@@H](O)[C@H](n4cnc5c(=O)[nH]c(N)nc54)O[C@@H]3COP(=O)(S)O[C@H]3[C@@H](O)[C@H](n4ccc(=O)[nH]c4=O)O[C@@H]3COP(=O)(S)OCCCO)[C@H]2O)c(=O)n1` (some centres not stated), the result in the assay listed under Homo sapiens [1], in the assay filed under Homo sapiens [4], in the assay filed under Homo sapiens [5], in the assay listed under Homo sapiens [9], in the assay filed under Homo sapiens [11] and in the assay filed under Homo sapiens [15] was Active. Moreover, in the assay listed under Homo sapiens [18], the result was Active. In addition, the Ratio in the assay listed under Homo sapiens [2] came out at 0.1. The Activity in the assay with PBMC [3] came out at 4760 pg/mL; in the assay on PBMC [6], 56 pg/mL; in the assay with PBMC [7] it was 570 pg/mL; in the assay on PBMC [8], 46700 pg/mL; in the assay with PBMC [10] it was 541 pg/mL; in the assay on PBMC [13], 568 pg/mL. Moreover, the Activity came to 3980 pg/mL in the assay with PBMC [14], 24 pg/mL with PBMC [16] and 5730 pg/mL in the assay on PBMC [17]. The fold change (FC) in assay [12] was 0.5.

As to `Nc1ncnc2c1ncn2[C@@H]1O[C@H](CO)[C@@H](OP(=O)(S)OC[C@H]2O[C@@H](n3cnc4c(N)ncnc43)[C@H](O)[C@@H]2OP(=O)(S)OC[C@H]2O[C@@H](n3cnc4c(N)ncnc43)[C@H](O)[C@@H]2OP(=O)(S)OC[C@H]2O[C@@H](n3cnc4c(N)ncnc43)[C@H](O)[C@@H]2OP(=O)(S)OC[C@H]2O[C@@H](n3cnc4c(N)ncnc43)[C@H](O)[C@@H]2OP(=O)(S)OC[C@H]2O[C@@H](n3cnc4c(N)ncnc43)[C@H](O)[C@@H]2OP(=O)(S)OC[C@H]2O[C@@H](n3cnc4c(N)ncnc43)[C@H](O)[C@@H]2OP(=O)(S)OC[C@H]2O[C@@H](n3cnc4c(N)ncnc43)[C@H](O)[C@@H]2OP(=O)(S)OC[C@H]2O[C@@H](n3cnc4c(N)ncnc43)[C@H](O)[C@@H]2OP(=O)(S)OC[C@H]2O[C@@H](n3cnc4c(N)ncnc43)[C@H](O)[C@@H]2OP(=O)(S)OC[C@H]2O[C@@H](n3cnc4c(N)ncnc43)[C@H](O)[C@@H]2OP(=O)(S)OCC(O)COP(=O)(S)O[C@H]2[C@@H](O)[C@H](n3cnc4c(N)ncnc43)O[C@@H]2COP(=O)(S)O[C@H]2[C@@H](O)[C@H](n3cnc4c(N)ncnc43)O[C@@H]2COP(=O)(S)O[C@H]2[C@@H](O)[C@H](n3cnc4c(N)ncnc43)O[C@@H]2COP(=O)(S)O[C@H]2[C@@H](O)[C@H](n3cnc4c(N)ncnc43)O[C@@H]2COP(=O)(S)O[C@H]2[C@@H](O)[C@H](n3cnc4c(N)ncnc43)O[C@@H]2COP(=O)(S)O[C@H]2[C@@H](O)[C@H](n3cnc4c(N)ncnc43)O[C@@H]2COP(=O)(S)O[C@H]2[C@@H](O)[C@H](n3cnc4c(N)ncnc43)O[C@@H]2COP(=O)(S)O[C@H]2[C@@H](O)[C@H](n3cnc4c(N)ncnc43)O[C@@H]2COP(=O)(S)O[C@H]2[C@@H](O)[C@H](n3cnc4c(N)ncnc43)O[C@@H]2COP(=O)(S)O[C@H]2[C@@H](O)[C@H](n3cnc4c(N)ncnc43)O[C@@H]2COP(=O)(S)O[C@H]2[C@@H](O)[C@H](n3cnc4c(N)ncnc43)O[C@@H]2CO)[C@H]1O` (some centres not stated), the result in the assay listed under Homo sapiens [19], in the assay listed under Homo sapiens [1], in the assay filed under Homo sapiens [4], in the assay listed under Homo sapiens [5], in the assay listed under Homo sapiens [9] and in the assay listed under Homo sapiens [11] was inactive. The outcome in the assay listed under Homo sapiens [15] and in the assay listed under Homo sapiens [18] was inactive. The outcome in the assay listed under Homo sapiens [2] was Active. The Activity in the assay on PBMC [3] was 43 pg/mL; in the assay with PBMC [6], 12 pg/mL; with PBMC [7], 138 pg/mL; in the assay with PBMC [8], 724 pg/mL; in the assay on PBMC [10], 0 pg/mL; in the assay with PBMC [13], 28 pg/mL. Moreover, the Activity in the assay on PBMC [14] was 12 pg/mL; in the assay with PBMC [16], 4 pg/mL; in the assay with PBMC [17] it was 83 pg/mL. Also, the fold change (FC) in assay [12] stood at 0.3.
